Measurements reported in article PMC7680388 (Cell chemical biology, 2020).
Like-named read-outs stand apart in the source and are kept apart here.

Columns and labels:
MM.1R cells = experiment: Apoptosis flow cytometry; format: cell-based, Homo sapiens
Procedure, shortened: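 MM.1R cells were treated with test compound (10 μM) or vehicle (0.1% DMSO) for 8, 16 and 24 h. Cells were washed twice in cold DPBS and resuspended in cold Annexin V buffer (HEPES, EDTA, CaCl2) with 5 μg/mL Annexin V-510 and 50 μg/mL PI. They were held 15 min at room temperature in the dark, then run by flow cytometry (violet/blue lasers). Annexin V+/PI− cells were scored apoptotic; three biological replicates.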

solid tumors = conditions: ref Huang et al., 2014; cited from earlier work
Rpn13 [1] = target: T1, Rpn13 (Homo sapiens, UniProt Q16186); conditions: ref Anchoori et al., 2013; cited from earlier work
T1 sequence (Q16186 whole entry): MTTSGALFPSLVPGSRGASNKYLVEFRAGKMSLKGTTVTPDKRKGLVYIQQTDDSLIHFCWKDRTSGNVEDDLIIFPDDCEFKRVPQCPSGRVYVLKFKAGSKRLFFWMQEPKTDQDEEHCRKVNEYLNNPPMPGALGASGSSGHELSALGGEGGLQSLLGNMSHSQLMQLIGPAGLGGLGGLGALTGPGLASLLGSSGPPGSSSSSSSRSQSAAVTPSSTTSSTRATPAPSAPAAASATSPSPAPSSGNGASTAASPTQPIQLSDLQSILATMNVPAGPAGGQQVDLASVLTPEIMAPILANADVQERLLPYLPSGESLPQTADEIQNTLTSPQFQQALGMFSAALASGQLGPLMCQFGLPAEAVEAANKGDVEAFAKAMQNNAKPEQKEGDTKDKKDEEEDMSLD

[2] = tested on: cancer (in cellulo and in vivo); conditions: ref Anchoori et al., 2013; cited from earlier work
Rpn13 [3] = target: T1, Rpn13; conditions: two different cancer cell lines, ref Dickson, et al., submitted, cited from earlier work
26S proteasome = experiment: Deubiquitylase activity of purified 26S proteasome; format: biochemical, human; conditions: KDT-11 10 μM; b-AP15 1 μM; 1 nM purified 26S proteasome, 5 mM ATP; biological triplicate; Fig. 2F

Structure (SMILES): CC(C)C[C@H](NC(=O)[C@H](Cc1ccccc1)NC(=O)c1cnccn1)B(O)O [Bortezomib]
- induction of apoptosis and cell death, Annexin V/PI staining (MM.1R cells; 8, 16 and 24 hours): induces apoptosis and cell death rapidly
- cells both Annexin V- and PI-positive (MM.1R cells; 16 hours, KDT-11 10 μM (Fig. 4), Bortezomib Supplementary Figure 4): ≈ 85%
- dose-limiting toxicity (solid tumors): dose-limiting toxicity
- efficacy as a single agent in solid tumors (solid tumors): unsuccessful as a single agent to treat solid tumors

Structure (SMILES): Cl.N[C@@H](Cc1ccccc1)C(=O)N1C/C(=C/c2ccc(Cl)c(Cl)c2)C(=O)/C(=C\c2ccc(Cl)c(Cl)c2)C1 [RA190]
- engagement of Rpn13 in vitro (Rpn13 [1]): engages Rpn13 selectively in vitro
- anti-cancer activity in cellulo and in vivo [2]: displays interesting anti-cancer activity in cellulo and in vivo
- engagement of Rpn13 in cellulo (Rpn13 [3]): Rpn13 is not engaged by this compound in cellulo
- engagement of Rpn13 in cellulo (Rpn13 [3]; listed as RA-190): does not engage Rpn13 in cells

Structure (SMILES): C=CC(=O)N1C/C(=C\c2ccc([N+](=O)[O-])cc2)C(=O)/C(=C/c2ccc([N+](=O)[O-])cc2)C1 [b-AP15]
- effect on rate of Ub-AMC hydrolysis by 26S proteasome (26S proteasome): greater inhibition
